Measurements as given in ChEMBL document CHEMBL1134307, “trans-4-[4-(Methoxyphenyl)cyclohexyl]-1-arylpiperazines: a new class of potent and selective 5-HT(1A) receptor ligands as conformationally constrained analogues of 4-[3-(5-methoxy-1,2,3,4-tetrahydronaphthalen-1-yl)propyl]-1-arylpiperazines” (J Med Chem, 2001).

Tests used:
[1] = Selectivity expressed as a ratio of affinity against Alpha 1b-Adrenoceptor to that of 5-HT1A receptor
[2] = Selectivity expressed as a ratio of affinity against Alpha 1A-Adrenoceptor to that of 5-HT1A receptor
[3] = molecular target: T1, 5-hydroxytryptamine receptor 1A (Homo sapiens) (UniProt P08908); test: Potency (pD2) for the stimulation of [35S]GTP-gamma-S, binding on 5-hydroxytryptamine 1A receptor; format: functional
T1 sequence (whole entry): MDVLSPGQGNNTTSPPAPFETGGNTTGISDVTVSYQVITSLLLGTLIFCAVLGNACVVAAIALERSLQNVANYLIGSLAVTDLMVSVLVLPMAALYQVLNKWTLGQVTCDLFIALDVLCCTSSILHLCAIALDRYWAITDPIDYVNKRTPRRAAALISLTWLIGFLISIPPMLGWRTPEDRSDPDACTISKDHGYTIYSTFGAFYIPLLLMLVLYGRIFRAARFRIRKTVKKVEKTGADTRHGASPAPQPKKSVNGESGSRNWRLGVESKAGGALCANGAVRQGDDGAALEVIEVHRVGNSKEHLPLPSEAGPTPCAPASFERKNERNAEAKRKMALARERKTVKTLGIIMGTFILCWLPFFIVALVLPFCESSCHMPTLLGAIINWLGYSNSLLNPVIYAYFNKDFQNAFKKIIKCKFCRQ
Method in brief: (§1)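 Membranes of HeLa cells expressing human 5-HT1A, in 20 mM HEPES, 3 mM MgCl2, 120 mM NaCl pH 7.4. Preincubated 20 min at 30 °C with 30 µM GDP and drug (0.1 nM–100 µM) or 5-HT as reference curve. [35S]GTPγS (200–250 pM) then added for 30 min at 30 °C. Nonspecific binding with 10 µM GTPγS. Curves fitted by ALLFIT to give Emax and pD2 (−log EC50).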

[4] = molecular target: T1, 5-hydroxytryptamine receptor 1A (Homo sapiens); test: Maximal stimulation was expressed as percentage of the maximal 5-HT response in the [35S]GTP-gamma-S, binding assay on 5-hydroxytryptamine 1A receptor; format: functional; method in brief: as §1
[5] = Selectivity expressed as a ratio of affinity against Alpha 1d-Adrenoceptor to that of 5-HT1A receptor
[6] = molecular target: T2, 5-hydroxytryptamine receptor 1A (Homo sapiens, UniProt P08908); test: Binding affinity on human cloned 5-hydroxytryptamine 1A receptor transfected in human cell lines (He La); format: cell-based, Cell line
T2 sequence (P08908 whole entry): T1 sequence (whole entry)
Method in brief: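 HeLa cells stably expressing human 5-HT1A (genomic clone G-21), grown in DMEM with 10% FCS. […] Nonspecific binding with 10 µM 5-HT. Filtration through PEI-pretreated filters.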

| SMILES | Selectivity [1] | Selectivity [2] | pD2 [3] | Emax [4] [%] | Selectivity [5] | Ki [6] [pM] |
| --- | --- | --- | --- | --- | --- | --- |
| COc1cccc2c(CCCN3CCN(c4ccccn4)CC3)cccc12 | 1 | 0.5 | 7.87 | 86.3 | 4 | – |
| COc1cccc2c(CCCNCCOc3ccccn3)cccc12 | 314 | 17 | 8.2 | 48 | 97 | – |
| COc1cccc2c1CCCC2CCCN1CCN(c2ccccn2)CC1 (stereo unspecified) | 98 | 4 | 10.2 | 98.2 | 74 | 80 |
| COc1cccc2c1CCCC2CCCNCCOc1ccccn1 (stereo unspecified) | 115 | 2 | 10.2 | 86.8 | 55 | – |
